ChEMBL document CHEMBL1153117, “Synthesis of substituted aryloxy alkyl and aryloxy aryl alkyl imidazoles as antileishmanial agents” (Bioorg Med Chem Lett, 2010)
Converted amounts (≈) assume the structure as drawn.

How the values were obtained:
Leishmania donovani [1] = experiment: Antileishmanial activity against Leishmania donovani amastigotes; type: functional, organism-based
Procedure, shortened: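 Intracellular L. donovani amastigotes tested in vitro, with sodium stibogluconate, pentamidine and amphotericin B as controls. IC50 (µg/mL) was obtained by nonlinear regression of the concentration–response curve using the four-parameter Hill equation.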

[2] = (§1) Selectivity index, ratio of CC50 for mouse J774A1 cells to IC50 for Leishmania donovani amastigotes; type: functional, J774.A1
Procedure, shortened: (§2)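 Computed as CC50 in the J-774-A-1 macrophage MTT assay divided by anti-amastigote IC50. The IC50 came from a four-parameter Hill fit of the concentration–response curve.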

[3] = Cytotoxicity against mouse J774A1 cells by MTT assay; type: cell-based, J774.A1
Procedure, shortened: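 Mouse macrophage line J-774-A-1 tested for cytotoxicity. Viability was read by MTT assay. CC50 (µg/mL) was estimated by the Huber and Koella method.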

Leishmania donovani [4] = experiment: Antileishmanial activity against Leishmania donovani promastigotes at 10 ug/mL; type: functional
Procedure, shortened: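 L. donovani promastigotes exposed in vitro to 10 µg/mL. Result expressed as percent inhibition.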

Leishmania donovani [5] = experiment: Antileishmanial activity against Leishmania donovani infected in hamster assessed inhibition of parasite growth at 50 mg/kg, ip for 10 days; type: functional; details: 240 h, route intraperitoneal
Procedure, shortened: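 Hamster model (Mesocricetus auratus) infected with L. donovani. Dosed intraperitoneally at 50 mg/kg × 10. Read-out was percent inhibition of parasite growth.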

J774.A1 = experiment: as §1; type: functional; procedure, shortened: as §2
Leishmania donovani [6] = experiment: Antileishmanial activity against Leishmania donovani infected in hamster assessed inhibition of parasite growth at 20 mg/kg; type: functional, organism-based; design: dose 20 mg/kg
Leishmania donovani [7] = experiment: Antileishmanial activity against Leishmania donovani infected in hamster assessed inhibition of parasite growth at 40 mg/kg; type: functional
Leishmania donovani [8] = experiment: Antileishmanial activity against Leishmania donovani promastigotes; type: functional, organism-based
Leishmania donovani [9] = experiment: Antileishmanial activity against Leishmania donovani infected in hamster assessed inhibition of parasite growth at 8 mg/kg, iv for 5 days; type: functional; details: 120 h
[10] = Leishmania donovani, read-out: IC50

Row | IC50 (Leishmania donovani [1]; [10]) [µg/mL] | IC50 (Leishmania donovani [1]) | IC50 (Leishmania donovani [8]) [µg/mL] | Compound | Ratio CC50/IC50 [2] | CC50 [3] [µg/mL] | inhibition at 10 µg/mL (Leishmania donovani [4]) [%] | inhibition in vivo at 50 mg/kg (Leishmania donovani [5]) [%] | Ratio CC50/IC50 (J774.A1) | inhibition (Leishmania donovani [6]) [%] | inhibition in vivo at 40 mg/kg (Leishmania donovani [7]) [%] | inhibition in vivo at 8 mg/kg (Leishmania donovani [9]) [%]
1 | 1.85 (≈ 5.13 µM) | – | – | C[C@@H](Cn1ccnc1)[C@@H](Oc1ccc(C(F)(F)F)cc1)c1ccccc1 (relative stereo) | 11.75 | 21.7 (≈ 60.3 µM) | 100 | – | – | – | – | –
2 | 5.62 (≈ 16.6 µM) | – | – | O=[N+]([O-])c1ccc(OC(COc2ccccc2)Cn2ccnc2)cc1 (stereo unspecified) | 5 | 28.1 (≈ 82.9 µM) | 93.8 | – | – | – | – | –
3 | 3.82 (≈ 11.8 µM) | – | – | O=[N+]([O-])c1ccc(OC(CCn2ccnc2)c2ccccc2)cc1 (stereo unspecified) | 6.57 | 25.1 (≈ 77.6 µM) | 99 | – | – | – | – | –
4 | 2.83 (≈ 8.29 µM) | – | – | O=[N+]([O-])c1ccc(OC(CCn2ccnc2)c2ccccc2)c(F)c1 (stereo unspecified) | 8.86 | 25.1 (≈ 73.5 µM) | 96.3 | – | – | – | – | –
5 | 3.71 (≈ 12 µM) | – | – | O=[N+]([O-])c1ccc(OC(Cn2ccnc2)c2ccccc2)cc1 (stereo unspecified) | 6.79 | 25.2 (≈ 81.5 µM) | 95.5 | – | – | – | – | –
6 | 5.13 (≈ 14.4 µM) | – | – | O=[N+]([O-])c1ccc(OC(COc2ccccc2)Cn2ccnc2)c(F)c1 (stereo unspecified) | 5.76 | 29.6 (≈ 82.8 µM) | 98.2 | – | – | – | – | –
7 | 0.47 (≈ 1.36 µM) | – | – | FC(F)(F)c1ccc(OC(CCn2ccnc2)c2ccccc2)cc1 (stereo unspecified) | 36.68 | 17.2 (≈ 49.8 µM) | 100 | 60 | – | – | – | –
8 | 4.82 (≈ 14.2 µM) | – | – | O=[N+]([O-])c1ccccc1OC(COc1ccccc1)Cn1ccnc1 (stereo unspecified) | 7.51 | 36.2 (≈ 107 µM) | 95.5 | – | – | – | – | –
9 | 2.05 (≈ 6.17 µM) | – | – | FC(F)(F)c1ccc(OC(Cn2ccnc2)c2ccccc2)cc1 (stereo unspecified) | 13.85 | 28.4 (≈ 85.6 µM) | 98.6 | 46 | – | – | – | –
10 | 0.56 (≈ 1.55 µM) | – | – | FC(F)(F)c1ccc(OC(COc2ccccc2)Cn2ccnc2)cc1 (stereo unspecified) | 31.89 | 17.9 (≈ 49.3 µM) | 100 | 58 | – | – | – | –
11 | 0.48 (≈ 1.48 µM) | – | – | O=[N+]([O-])c1ccccc1OC(CCn1ccnc1)c1ccccc1 (stereo unspecified) | – | 18 (≈ 55.5 µM) | 100 | 52 | – | – | – | –
12 | 12.1 (≈ 35.6 µM) | – | – | N=C(N)c1ccc(OCCCCCOc2ccc(C(=N)N)cc2)cc1 [PENTAMIDINE] | – | – | – | – | – | – | 92 | –

Second part, the compound before the results:

Row | Compound | IC50 (Leishmania donovani [1]; [10]) [µg/mL] | IC50 (Leishmania donovani [1]) | IC50 (Leishmania donovani [8]) [µg/mL] | Ratio CC50/IC50 [2] | CC50 [3] [µg/mL] | inhibition at 10 µg/mL (Leishmania donovani [4]) [%] | inhibition in vivo at 50 mg/kg (Leishmania donovani [5]) [%] | Ratio CC50/IC50 (J774.A1) | inhibition (Leishmania donovani [6]) [%] | inhibition in vivo at 40 mg/kg (Leishmania donovani [7]) [%] | inhibition in vivo at 8 mg/kg (Leishmania donovani [9]) [%]
13 | CC(CCn1ccnc1)Oc1ccc(C(F)(F)F)cc1 (stereo unspecified) | 8.08 (≈ 28.4 µM) | – | – | 0.88 | 7.5 (≈ 26.4 µM) | 100 | – | – | – | – | –
14 | O=[N+]([O-])c1ccc(OC(Cn2ccnc2)c2ccccc2)c(F)c1 (stereo unspecified) | 2.76 (≈ 8.43 µM) | – | – | 7.69 | 21.2 (≈ 64.9 µM) | 94.6 | – | – | – | – | –
15 | CC(CCn1ccnc1)Oc1ccc([N+](=O)[O-])cc1F (stereo unspecified) | – | Not Active | – | – | 15 (≈ 53.7 µM) | 100 | – | – | – | – | –
16 | C[C@@H](Cn1ccnc1)[C@@H](Oc1ccccc1[N+](=O)[O-])c1ccccc1 (relative stereo) | 2.27 (≈ 6.73 µM) | – | – | 9.75 | 22.1 (≈ 65.7 µM) | 95 | – | – | – | – | –
17 | CC(CCn1ccnc1)Oc1ccccc1[N+](=O)[O-] (stereo unspecified) | 8.43 (≈ 32.3 µM) | – | – | >11.86 | > 100 | 100 | – | – | – | – | –
18 | O=[N+]([O-])c1ccccc1OC(Cn1ccnc1)c1ccccc1 (stereo unspecified) | 2.25 (≈ 7.27 µM) | – | – | 11.17 | 25.1 (≈ 81.3 µM) | 97.5 | – | – | – | – | –
19 | CC(CCn1ccnc1)Oc1ccc([N+](=O)[O-])cc1 (stereo unspecified) | – | Not Active | – | – | 24.1 (≈ 92.2 µM) | 100 | – | – | – | – | –
20 | sodium stibogluconate | – | – | – | – | – | – | – | 6.38 | 84.1 | – | –
21 | C[C@@H]1[C@H](O)[C@@H](C)/C=C/C=C/C=C/C=C/C=C/C=C/C=C/[C@H](O[C@@H]2O[C@H](C)[C@@H](O)[C@H](N)[C@@H]2O)C[C@@H]2O[C@](O)(C[C@@H](O)C[C@@H](O)[C@H](O)CC[C@@H](O)C[C@@H](O)CC(=O)O[C@H]1C)C[C@H](O)[C@H]2C(=O)O [AMPHOTERICIN B] | 0.05 (≈ 0.0541 µM) | – | 0.008 (≈ 0.00866 µM) | 144.8 | 7.24 (≈ 7.83 µM) | – | – | – | – | – | 92.2
22 | CC(CCn1ccnc1)Oc1ccc([N+](=O)[O-])cc1C(F)(F)F (stereo unspecified) | 9.97 (≈ 30.3 µM) | – | – | 0.97 | 7.73 (≈ 23.5 µM) | 100 | – | – | – | – | –
